# pIC50: −log10 of the molar value. Activity calls are given as the source filed them. The rule behind the calls is not given here.
# What was measured:
# RAW264.7 [1] = test: Immunosuppressive activity in mouse RAW264.7 cells assessed as inhibition of LPS-induced nitric oxide production incubated for 24 hrs by Griess method; format: functional
# How it was run: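 Murine macrophage-like RAW264.7 cells were activated with LPS. Control wells (LPS only) and blank wells (cells only) each received 0.1% DMSO vehicle.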
# RAW264.7 [2] = test: Acute toxicity in mouse RAW264.7 cells assessed as OD540 absorbance incubated for 24 hrs by MTT assay; format: cell-based; conditions: raw264.7, 24 h
# How it was run: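 RAW264.7 cells kept in DMEM with 5% FBS, 100 U/mL penicillin and streptomycin, at 37 °C in humidified 5% CO2. Compounds were added at the indicated concentrations for 24 h. MTT reagent (5 mg/mL stock) was then added for 4 h, supernatants were aspirated and formazan crystals were dissolved for reading. Control and blank wells received 0.1% DMSO.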
# RAW264.7 [3] = test: Inhibition of iNOS mRNA expression in mouse RAW264.7 cells by RT-PCR; format: functional, cell-based
# [4] = molecular target: T1, Nitric oxide synthase, inducible (Mus musculus, UniProt P29477); test: Inhibition of iNOS in mouse RAW264.7 cells assessed as conversion of L-citrulline to L-arginine incubated for 30 mins by scintillation counting; format: cell-based; conditions: in the assay text read “conversion of L-arginine to L-citrulline” for “conversion of L-citrulline to L-arginine”
# T1 sequence (P29477 whole entry): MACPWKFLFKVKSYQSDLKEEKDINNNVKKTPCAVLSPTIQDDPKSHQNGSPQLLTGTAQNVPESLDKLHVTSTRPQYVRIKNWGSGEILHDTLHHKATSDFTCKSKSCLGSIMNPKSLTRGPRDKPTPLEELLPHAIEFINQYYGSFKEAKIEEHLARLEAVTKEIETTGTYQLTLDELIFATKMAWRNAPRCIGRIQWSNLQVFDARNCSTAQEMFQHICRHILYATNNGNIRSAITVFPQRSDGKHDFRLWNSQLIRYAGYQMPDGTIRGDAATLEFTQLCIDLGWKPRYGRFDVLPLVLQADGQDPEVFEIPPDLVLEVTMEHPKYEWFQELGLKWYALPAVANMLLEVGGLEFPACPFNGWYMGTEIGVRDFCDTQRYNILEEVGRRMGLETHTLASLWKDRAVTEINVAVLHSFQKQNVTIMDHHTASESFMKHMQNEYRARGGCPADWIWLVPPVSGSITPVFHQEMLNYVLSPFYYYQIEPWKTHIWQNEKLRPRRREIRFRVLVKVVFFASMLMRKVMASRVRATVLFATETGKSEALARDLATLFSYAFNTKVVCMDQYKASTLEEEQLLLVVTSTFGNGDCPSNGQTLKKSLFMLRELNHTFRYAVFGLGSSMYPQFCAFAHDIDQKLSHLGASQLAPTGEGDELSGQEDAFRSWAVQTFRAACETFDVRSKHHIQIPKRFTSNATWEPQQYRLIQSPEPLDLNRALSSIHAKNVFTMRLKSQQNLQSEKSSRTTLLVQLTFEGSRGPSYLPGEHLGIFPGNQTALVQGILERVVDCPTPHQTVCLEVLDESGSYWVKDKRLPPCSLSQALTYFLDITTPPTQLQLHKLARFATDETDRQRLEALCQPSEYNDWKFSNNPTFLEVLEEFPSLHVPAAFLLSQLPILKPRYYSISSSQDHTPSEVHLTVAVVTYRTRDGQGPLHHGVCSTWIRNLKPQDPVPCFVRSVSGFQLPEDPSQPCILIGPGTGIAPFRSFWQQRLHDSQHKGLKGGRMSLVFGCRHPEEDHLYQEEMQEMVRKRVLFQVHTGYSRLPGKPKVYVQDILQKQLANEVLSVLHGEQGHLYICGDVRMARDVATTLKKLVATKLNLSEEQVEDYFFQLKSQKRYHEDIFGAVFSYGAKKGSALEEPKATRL
# How it was run: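 Crude enzyme was the supernatant of collected RAW264.7 cells, adjusted to 50 mM Tris and 100 µM dithiothreitol final. Enzyme was incubated 30 min with NADPH, compound, L-[3H]-arginine (10 µCi/mL stock) and Tris pH 7.5. The reaction was stopped with 0.1 M buffer pH 5.0 containing 2 mM EDTA and 2 mM EGTA, then stirred 5 min with Dowex 50W-8X. L-[3H]-citrulline in the supernatant was read by scintillation counting.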
SMILES,inhibition (INH) (RAW264.7 [1]),deltaA (RAW264.7 [2]),inhibition (RAW264.7 [3]),pIC50 [4]
Clc1cccc(Cc2nnc(-c3ccc4c(c3)OCCO4)o2)c1,23.7%,0.2,,
Cc1ccccc1-c1nnc(-c2ccc3c(c2)OCCO3)o1,21.58%,1.03,inactive,7.00
O=[N+]([O-])c1ccc(-c2nnc(-c3ccc4c(c3)OCCO4)o2)cc1,1.34%,0.57,,
Clc1ccc(OCc2nnc(-c3ccc4c(c3)OCCO4)o2)cc1,10.49%,0.89,,5.67
O=[N+]([O-])c1cccc(-c2nnc(-c3ccc4c(c3)OCCO4)o2)c1,-33.82%,0.73,,
COc1cccc(Cc2nnc(-c3ccc4c(c3)OCCO4)o2)c1,21.66%,0.76,,
Brc1ccc(Cc2nnc(-c3ccc4c(c3)OCCO4)o2)cc1,-8.53%,0.99,,
C(=C\c1nnc(-c2ccc3c(c2)OCCO3)o1)/c1ccccc1,25.54%,1.15,inactive,7.05
O=[N+]([O-])c1ccccc1-c1nnc(-c2ccc3c(c2)OCCO3)o1,3.65%,0.3,,
c1cncc(-c2nnc(-c3ccc4c(c3)OCCO4)o2)c1,37.66%,1.31,Active,7.30
c1ccc(OCc2nnc(-c3ccc4c(c3)OCCO4)o2)cc1,6.98%,0.36,,
Brc1cncc(-c2nnc(-c3ccc4c(c3)OCCO4)o2)c1,-42.39%,1.22,,
COc1cc(-c2nnc(-c3ccc4c(c3)OCCO4)o2)cc(OC)c1OC,20.03%,1.02,inactive,6.92
c1ccc(CCc2nnc(-c3ccc4c(c3)OCCO4)o2)cc1,3.71%,0.1,,
c1ccc(-c2nnc(-c3ccc4c(c3)OCCO4)o2)cc1,5.08%,1.5,,5.63
Clc1ccc(Cc2nnc(-c3ccc4c(c3)OCCO4)o2)cc1,28.11%,0.63,,
Clc1ccccc1-c1nnc(-c2ccc3c(c2)OCCO3)o1,-57.48%,1.45,,
c1ccc(Cc2nnc(-c3ccc4c(c3)OCCO4)o2)cc1,-3.63%,0.45,,

# — ChEMBL document CHEMBL1811790, “Oxadiazole derivatives containing 1,4-benzodioxan as potential immunosuppressive agents against RAW264.7 cells” (Bioorg Med Chem, 2011)
